Source: ChEMBL document CHEMBL3867488 (ACS Med Chem Lett, 2016)

Columns and labels:
[1] = target: T1, Oxysterols receptor LXR-beta (Homo sapiens) (UniProt P55055); experiment: Agonist activity at human LXR-beta expressed in African green monkey CV1 cells measured after 18 to 20 hrs by luciferase reporter gene assay relative to pan agonist 1-(2,4-difluorobenzyl)-2-oxo-6-(4-phenoxyphenyl)-4-(trifluoromethyl)-1,2-dihydropyridine-3-carbonitrile; type: cell-based; conditions: CV-1
T1 sequence (whole entry): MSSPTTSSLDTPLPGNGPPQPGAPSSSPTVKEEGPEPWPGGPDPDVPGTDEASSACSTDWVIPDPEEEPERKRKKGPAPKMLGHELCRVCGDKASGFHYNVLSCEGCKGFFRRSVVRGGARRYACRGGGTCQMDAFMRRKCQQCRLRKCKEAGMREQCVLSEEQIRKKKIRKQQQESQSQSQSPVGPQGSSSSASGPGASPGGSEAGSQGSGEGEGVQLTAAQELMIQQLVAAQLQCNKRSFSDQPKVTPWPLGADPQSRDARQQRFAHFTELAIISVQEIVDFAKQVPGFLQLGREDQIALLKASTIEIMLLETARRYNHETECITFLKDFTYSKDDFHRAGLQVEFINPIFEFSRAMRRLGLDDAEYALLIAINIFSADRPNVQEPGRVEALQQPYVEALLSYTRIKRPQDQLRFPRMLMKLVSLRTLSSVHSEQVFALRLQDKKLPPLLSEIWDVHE

[2] = target: T2, Oxysterols receptor LXR-beta (Homo sapiens, UniProt P55055); experiment: Agonist activity at human LXR-beta expressed in African green monkey CV1 cells measured after 18 to 20 hrs by luciferase reporter gene assay; type: cell-based, CV-1
T2 sequence (P55055 whole entry): T1 sequence (whole entry)

[3] = target: Retinoic acid receptor RXR-alpha/oxysterols receptor LXR-beta (Homo sapiens, UniProt P55055); experiment: Displacement of [3H]-24,25-epoxycholesterol from human LXRbeta/RXRalpha expressed in baculovirus infected Sf9 cells by scintillation proximity analysis
Summary of the method: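 Binding affinity measured using full-length LXRα–RXRα and LXRβ–RXRα heterodimers.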

[4] = target: T2, Oxysterols receptor LXR-beta; experiment: Agonist activity at LXR-beta in human HeLa cells assessed as induction of ABCA1 by beta-galactosidase/luciferase reporter gene assay; type: cell-based
Summary of the method: (§1)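 HeLa cells carrying endogenous LXRα and LXRβ receptors, transfected with an ABCA1 LXREx3 reporter construct; agonist-driven reporter induction measured.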

[5] = target: T1, Oxysterols receptor LXR-beta (Homo sapiens); experiment: Agonist activity at LXR-beta in human HeLa cells assessed as induction of ABCA1 by beta-galactosidase/luciferase reporter gene assay relative to control; type: cell-based; summary of the method: as §1
[6] = target: T2, Oxysterols receptor LXR-beta; experiment: Agonist activity at LXR-beta in human whole blood assessed as ABCA1 gene induction by measuring ABCA1 mRNA level after 4 hrs by SYBR-Green dye-based Q-PCR analysis; type: tissue-based
[7] = target: T1, Oxysterols receptor LXR-beta (Homo sapiens); experiment: (§2) Agonist activity at LXR-beta in human whole blood assessed as ABCA1 gene induction by measuring ABCA1 mRNA level after 4 hrs by SYBR-Green dye-based Q-PCR analysis relative to pan agonist 2-(4-(5-(5-cyano-1-(2,4-difluorobenzyl)-6-oxo-4-(trifluoromethyl)-1,6-dihydropyridin-2-yl)thiophen-2-yl)-3-methylphenyl)acetic acid; type: tissue-based
[8] = target: T3, Nuclear receptor subfamily 1 group I member 2 (Homo sapiens, UniProt O75469); experiment: Agonist activity at human PXR expressed in human HepG2 cells assessed as induction of CYP3A4 measured after 24 hrs by AlamarBlue dye-based luciferase reporter gene assay; type: cell-based
T3 sequence (O75469 whole entry): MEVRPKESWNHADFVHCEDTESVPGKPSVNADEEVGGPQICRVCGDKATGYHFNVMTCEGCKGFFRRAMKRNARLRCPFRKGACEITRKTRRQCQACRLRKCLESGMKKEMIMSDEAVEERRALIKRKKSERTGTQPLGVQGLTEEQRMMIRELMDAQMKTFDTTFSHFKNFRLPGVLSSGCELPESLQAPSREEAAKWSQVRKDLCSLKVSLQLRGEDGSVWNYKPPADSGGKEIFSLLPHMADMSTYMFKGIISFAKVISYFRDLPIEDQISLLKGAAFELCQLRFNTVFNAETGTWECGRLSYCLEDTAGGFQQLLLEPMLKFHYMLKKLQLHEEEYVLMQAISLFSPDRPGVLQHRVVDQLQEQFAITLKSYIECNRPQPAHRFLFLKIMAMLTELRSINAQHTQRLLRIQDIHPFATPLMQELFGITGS

[9] = Half life in cynomolgus monkey at 3 mg/kg, iv administered as 10 mins infusion by LC/MS/MS analysis; type: ADME, organism-based, Macaca fascicularis; conditions: in vivo
[10] = target: Alpha-1-acid glycoprotein 1 (Homo sapiens, UniProt P02763); experiment: Binding affinity to human alpha-1-AGP at 1 uM measured after 4 hrs by equilibrium dialysis method relative to control; type: ADME; conditions: isolated protein, 4 h, 1 µM
[11] = target: T3, Nuclear receptor subfamily 1 group I member 2; experiment: Agonist activity at human PXR expressed in human HepG2 cells assessed as induction of CYP3A4 measured after 24 hrs by AlamarBlue dye-based luciferase reporter gene assay relative to control; type: cell-based; conditions: hepg2, 24 h
[12] = Agonist activity at LXR-beta in cynomolgus monkey whole blood assessed as ABCA1 gene induction by measuring ABCA1 mRNA level after 4 hrs by SYBR-Green dye-based Q-PCR analysis; type: tissue-based; conditions: Macaca fascicularis
Macaca fascicularis = organism: Macaca fascicularis; experiment: Agonist activity at LXR-beta in cynomolgus monkey whole blood assessed as ABCA1 gene induction by measuring ABCA1 mRNA level after 4 hrs by SYBR-Green dye-based Q-PCR analysis relative to control; type: tissue-based
Cynomolgus monkey [13] = experiment: In vivo agonist activity at LXR-beta in cynomolgus monkey assessed as ABCG1 gene induction by measuring total RNA level at 1 mg/kg, po qd administered via gavage for 14 days measured after 5 to 6 hrs of last-dose relative to control; type: functional, Macaca fascicularis
Summary of the method: (§3)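 Cynomolgus monkeys dosed daily for 14 days. ABCG1 mRNA induction measured in blood cells on day 14 and expressed as fold change. Plasma drug concentration taken about 5 h post-dose. Plasma triglycerides also measured against baseline, with significance by ANOVA.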

[14] = Plasma concentration in cynomolgus monkey at 1 mg/kg, po qd administered via gavage for 14 days measured after 5 hrs of last-dose by LC/MS/MS analysis; type: ADME, organism-based, Macaca fascicularis
Summary of the method: (§4)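 Cynomolgus monkeys dosed daily for 14 days. On day 14, plasma drug concentration was taken 5 h post-dose. Plasma triglycerides were expressed as % elevation over baseline, with significance tested by ANOVA (p < 0.05).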

[15] = Effect on plasma triglyceride level in cynomolgus monkey at 1 mg/kg, po qd administered via gavage for 14 days measured after 24 hrs of last-dose relative to base line; type: ADME, organism-based, Macaca fascicularis; conditions: in vivo; summary of the method: as §4
[16] = Plasma concentration in cynomolgus monkey at 0.3 mg/kg, po qd administered via gavage for 14 days measured after 5 hrs of last-dose by LC/MS/MS analysis; type: ADME, organism-based, Macaca fascicularis; summary of the method: as §4
Cynomolgus monkey [17] = experiment: In vivo agonist activity at LXR-beta in cynomolgus monkey assessed as ABCG1 gene induction by measuring total RNA level at 0.3 mg/ kg, po qd administered via gavage for 14 days measured 5 to 6 hrs post-dose; type: functional, Macaca fascicularis; summary of the method: as §3
[18] = Effect on plasma triglyceride level in cynomolgus monkey at 0.3 mg/kg, po qd administered via gavage for 14 days measured after 24 hrs of last-dose relative to base line; type: ADME, organism-based, Macaca fascicularis; conditions: in vivo
Summary of the method: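 Cynomolgus monkeys dosed for 14 days, with groups at 0.1, 0.3 and 1 mg/kg. Plasma triglycerides expressed as percent change over baseline, with significance by ANOVA. Plasma drug exposure sampled 5 h post-dose. ABCG1 induction in blood cells monitored in the same animals.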

[19] = target: T1, Oxysterols receptor LXR-beta (Homo sapiens); experiment: as §2, with “as ABCG1” for “as ABCA1”; type: tissue-based

Chain of Alpha-1-acid glycoprotein 1 (P02763 whole entry): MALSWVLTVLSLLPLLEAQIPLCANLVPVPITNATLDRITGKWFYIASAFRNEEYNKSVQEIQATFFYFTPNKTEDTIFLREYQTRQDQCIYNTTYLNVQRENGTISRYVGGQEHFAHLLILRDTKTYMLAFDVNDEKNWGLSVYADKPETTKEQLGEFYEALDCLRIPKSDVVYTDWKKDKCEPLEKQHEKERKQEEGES
Chain of Retinoic acid receptor RXR-alpha/oxysterols receptor LXR-beta (P19793 whole entry, one chain of several): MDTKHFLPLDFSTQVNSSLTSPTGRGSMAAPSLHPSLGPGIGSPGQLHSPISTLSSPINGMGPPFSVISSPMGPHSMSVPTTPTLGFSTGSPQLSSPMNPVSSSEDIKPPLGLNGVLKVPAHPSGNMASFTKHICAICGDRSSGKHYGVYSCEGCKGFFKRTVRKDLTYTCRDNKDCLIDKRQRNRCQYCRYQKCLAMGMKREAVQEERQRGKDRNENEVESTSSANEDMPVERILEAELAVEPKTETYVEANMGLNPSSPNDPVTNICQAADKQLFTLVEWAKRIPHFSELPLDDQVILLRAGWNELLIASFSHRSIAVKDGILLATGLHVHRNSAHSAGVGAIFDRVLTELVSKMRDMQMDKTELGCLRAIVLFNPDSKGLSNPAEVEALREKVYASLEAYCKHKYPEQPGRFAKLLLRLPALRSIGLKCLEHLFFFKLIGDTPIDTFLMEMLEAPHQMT

Efficacy [1]: 88% | EC50 [2]: 24 nM | Ki [3]: 12 nM | EC50 [4]: 0.6 nM | Efficacy [5]: 29% | EC50 [6]: 9 nM | Efficacy [7]: 26% | EC50 [8]: 1000 nM | t1/2 [9]: 12 h | PB [10]: 97.3% | Activity [11]: 108% | EC50 [12]: 5 nM | concentration at 5 h [14]: 57 nM | Activity [15]: 10% | concentration at 5 h [16]: 22 nM | Activity [18]: 8% | Efficacy [19]: 26%
Compound: CC(C)(O)c1cn(-c2ccc(-c3cc(F)c(CO)c(S(C)(=O)=O)c3)cc2F)c(C(C)(C)c2c(Cl)cccc2Cl)n1 [BMS-852927]
Efficacy (Macaca fascicularis): 32% | fold change (FC) (Cynomolgus monkey [13]): 11 | fold change (FC) (Cynomolgus monkey [17]): 15
